The source of these data is ChEMBL document CHEMBL3526142, “Biotransformation of a novel antimitotic agent, I-387, by mouse, rat, dog, monkey, and human liver microsomes and in vivo pharmacokinetics in mice” (Drug Metab Dispos, 2011).

In data set [1] the test system is Liver microsome. Briefly: Drug level in rat liver microsomes assessed as compound retention time treated with 0.5 uM I-387 after 2 hrs by LC-MS/MS analysis. The class given is ADME. An outline of the steps:
(§1)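 Pooled liver microsomes (1 mg/ml protein) incubated with 0.5 µM substrate and 3 mM NADPH in 65 mM potassium phosphate, pH 7.4, 1% methanol, at 37°C for 2 h. Stopped with ice-cold acetonitrile containing internal standard, centrifuged. Supernatant analysed by LC-MS/MS on a C18 column, 15-min gradient, with product ion scans for metabolite identification.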

A short description of data set [2]: Retention time of the compound at 0.5 uM by LC-MS/MS analysis. The class given is physicochemical. Put shortly: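 After a 2 h incubation at 37°C with liver microsomes (1 mg/ml protein, 3 mM NADPH, 0.5 μM substrate, pH 7.4 phosphate buffer), samples were quenched with acetonitrile and centrifuged. Supernatant separated on a C18 column (15 min run, linear gradient 100% A to 100% B over 7 min) with LC-MS/MS ion trap detection.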

In a further data set the test system is Liver. Put plainly: Drug level in mouse liver microsomes assessed as compound retention time treated with 0.5 uM I-387 after 2 hrs by LC-MS/MS analysis. Type of data set: ADME. An outline of the steps: as §1
(In general: Microsomes from liver hold many membrane-bound enzymes, among them those of drug oxidation.)

The subject of data set [3] is Liver microsome. Put plainly: Drug level in dog liver microsomes assessed as compound retention time treated with 0.5 uM I-387 after 2 hrs by LC-MS/MS analysis. Type of data set: ADME, Canis lupus familiaris. An outline of the steps:
as §1

Data set [4] is described as follows: Drug level in monkey liver microsomes assessed as compound retention time treated with 0.5 uM I-387 after 2 hrs by LC-MS/MS analysis. The class given is ADME, Macaca mulatta. To be noted: rhesus monkey. Put shortly: as §1
Data set [5] deals with Liver microsome. Briefly: Drug level in human liver microsomes assessed as compound retention time treated with 0.5 uM I-387 after 2 hrs by LC-MS/MS analysis. Type of data set: ADME. Put shortly: as §1

Regarding `COc1cc(C(O)c2cccc(-c3cc4ccccc4[nH]3)c2)cc(OC)c1OC` (stereo unspecified), the Drug metabolism entry (in the data set on Liver microsome [1]; with Liver; in the data set on Liver microsome [3]; in data set [4]; in the data set with Liver microsome [5]) was “metabolite_detected” in each case. Also, the Retention_time in data set [2] was 10.5 min.
